Fewer inactive variants are shown than the library holds.
B1: tRNA (parent)
chain: GUUCCGUUGGCGUAAUGGUAACGCGUCUCCCUCCUAAGGAGAAGACUGCGGGUUCGAGUCCCGUACGGAACG

Variants of: B1
Assay: yeast fitness relative to wild type (ratio to wild type); higher = fitter; tRNA-Arg(CCU), competitive growth, 37 C, YPD
Summary of the method: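 Start and end populations of a pooled competition were compared by 100-nucleotide paired-end sequencing of gene amplicons. The Saccharomyces cerevisiae strains carried tRNA-Arg(CCU) gene variants at the native genomic locus, synthesised with a 3% per-site mutation rate at 69 sites, and competed in YPD at 37°C for 24 hours in six parallel replicates. Darwinian fitness relative to wild type was based on the change in genotype frequencies. Genotypes required ≥ 100 starting reads, and estimates < 0.5 were set to 0.5.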

Variant | yeast fitness
A36U G44A | 0.578
A36U A37U | 0.587
U35G G63A | 0.7
A37C A57U A65U | 0.637
A36U C61U | 0.693
A37C A45U G67C G68A | ≤ 0.5
A36U U53G | 0.544
A36U U53A | 0.728
A36G G38C G63A | ≤ 0.5
A36U C62U A65U | 0.519
U35A G52A | 0.532
A36G G68C | 0.779
A36G G58A C60U | ≤ 0.5
A36U A40G U53A | 0.627
A36C G38C | 0.524
U35G C46U A65C G67C | ≤ 0.5
A36U U64A | 0.535
A37C C49A | 0.651
C34U U59A | 0.762
U35G A57C A70C | ≤ 0.5
A37C A43C A70U | 0.622
A36C G38A G58A | 0.562
A36G U54A | 0.691
A37C A42C C46A A70C | ≤ 0.5

Variant | yeast fitness
A36C A37U | ≤ 0.5
A36C A37G | 0.611
A37C C46U A65C | 0.638
U35C A40C | 0.795
U35C A40G | 0.711
A36C C46U | 0.577
A36C C46G | 0.543
A37C A43U A69U | 0.738
A36G U64C C66U | 0.768
A37C A45U G68C | ≤ 0.5
C34U G52C C55U G58A | ≤ 0.5
U35G A69C | 0.592
A37C A40C U53C | 0.526
U35A U54C C61G | 0.645
A36G C61U U64C C66U | ≤ 0.5
A36U G48A | 0.657
A36G A43U U47G U53G | ≤ 0.5
C34U G58C C62G G67A | ≤ 0.5
A36G A40C A42G C61U | 0.566
A36G U59C C61A C62U | ≤ 0.5
U35C G39A U53A | 0.567
A36G C61G A69G | 0.56
U35A G38A C61G | ≤ 0.5
U35A A43C C49A | 0.566

Variant | yeast fitness
A36U G39A A45G G63U | 0.535
A36U A45U U53A C62A | ≤ 0.5
A36G A40G | 1.01
A36U A57G | 0.582
A36U A57C | 0.528
A36U A57U | 0.547
A36C U59C | 0.562
U35G U53G | 0.592
A36C G50A | 0.608
A36C A42U A65U | 0.647
U35C C46A C49A | ≤ 0.5
A36C G38C A45G | 0.585
A36G G48A G51C | ≤ 0.5
U35C G63A | 0.614
U35C G52C G67C | 0.533
A36G G52A C66A A69U | ≤ 0.5
A36C A69U | 0.63
A36C A40U C46A G68C | 0.584
A36U C46A C62G | ≤ 0.5
A36G C66U A69U | 0.76
U35A A45C G68U | ≤ 0.5
U35A A37U G52A U59C C66A G67A | ≤ 0.5
A36U A70U | 0.747
A36U A45C C49G | 0.704

Variant | yeast fitness
U35C A42C G50A | ≤ 0.5
A36U A40U C60A | 0.713
U35A A65G | 0.751
U35C A36U G38A C46A U54C | ≤ 0.5
A36C G38C G50C G51A G63C | 0.642
U35C G50C | 0.703
U35C G50A | 0.927
A37C C46G | 0.947
A36G G48A C49U | 0.606
U35A A45C | 0.576
A36G U53A | 0.754
A36G A45C G52C A69C | 0.54
A36C C46G G51A | ≤ 0.5
A36C A40C | 0.572
A36G A42U U53C G58C | 0.569
U35C G44A A57U C66G | ≤ 0.5
U35G U64C A65U | ≤ 0.5
A36G A37U U64C A65G | ≤ 0.5
A36C C49U G67C | 0.532
A36C G48C C62U | ≤ 0.5
U35C U53A | 0.56
A36C C49A U54C U64C | ≤ 0.5
A36C G68A | 0.56
C34U G56A | 0.798

Variant | yeast fitness
A37C A42G | 0.777
A36C A43U | 0.575
C34U G67A | 0.744
U35A A45C G56A | 0.636
A37C A45U G52C | ≤ 0.5
A36U A45U C46A C66U A69U | ≤ 0.5
C34U G58A A65U | 0.618
U35C A65C | 0.807
A37C A69U | 1.03
A37C A69C | 0.865
A36C A40G C46U | 0.569
A36U A42C C61G | ≤ 0.5
U35C G41C A65C | ≤ 0.5
U35G C61U | 0.792
U35A A57U C66G | ≤ 0.5
A36C A45C C49U C55G C62A G68A | ≤ 0.5
A36U G52C | 0.53
A36C A37G G56A | ≤ 0.5
A36G A42C C49A | 0.548
A37C A40G G52C U59C A65U | ≤ 0.5
U35C A45G | 0.773
A37C A65G | 0.94
A36C A42U | 0.639
A36U G68C | 0.698

Variant | yeast fitness
A36U G68A | 0.642
A36G A37U C61G | ≤ 0.5
A36C A42G C61A | ≤ 0.5
A36G C55U G68C | 0.594
U35G A43U C46G U53C A69C | ≤ 0.5
U35C G50C U54A | ≤ 0.5
U35C G44A C46G G50C U53A C66A | ≤ 0.5
U35G A65U | 0.606
U35A G58A G67C | ≤ 0.5
U35C C60G | 0.602
A36U C49G U54C | 0.66
U35G C49A | 0.595
U35A C61G | ≤ 0.5
U35G G44A | 0.509
A36G A70C | 1.02
A36G A70G | 0.914
A36G A70U | 0.832
A36G A45C C55G G58C | 0.689
A37C C46G C62U | 0.872
A36G C62U | 1.05
A36G C62G | 0.905
A36G C62A | 0.672
U35C G52A | 0.658
A36U C46G A69U | 0.538

Variant | yeast fitness
U35A A36U G39A | 0.567
U35C U59A A70C | ≤ 0.5
A36G A45C C66U | 0.787
A36C G58A | 0.618
A36U A42C C55G C61G | ≤ 0.5
A37C A42C C66A | 0.547
A36G A40U G44A | 1.06
A36C A37U G50C C66U | 0.56
U35A A57U C61U | ≤ 0.5
A36U U59C | 0.663
A36U U47G A70G | ≤ 0.5
U35C G51U | 0.527
A36G U54A C60G | ≤ 0.5
A36U G39A | 0.657
A36U G39C | 0.669
U35C C46U A69U | 0.832
A36U G38A | 0.617
A36U G56C A65C | ≤ 0.5
A36U A69U | 0.623
A36C U64A | 0.932
A36C U64C | 0.824
A36G A57G C61U | 0.56
U35C A36G | 0.931
